A short description of data set [1]: Plasma concentration in Crl:NU(NCr)-Foxn1 nu mouse at 40 mg/kg, ip injected via vehicle consisting 25% propylene glycol, 20% tween-20, 20% PEG400, 20% ethanol by LC-MS analysis. Type of data set: ADME, organism-based. Conditions: in vivo. A digest of the protocol: (§1)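 Male Nu/Nu mice, some bearing NCI-H460 or LOX-IMVI xenografts, given a single ip dose at 3 mL/kg. Organic vehicle components were dissolved first, with the aqueous part added gradually. Mice were euthanized at 1 h or 3 h. Cardiac blood was taken into NaEDTA/NaF plasma separator tubes. Quantification used loratadine internal standard against a spiked blank-plasma curve. Tumours were run as duplicate ~200 mg samples homogenized in 3% SDS and extracted twice with ethyl acetate, assuming 1 g tissue = 1 mL.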

Data set [2] in a line: Ratio of plasma concentration in Crl:NU(NCr)-Foxn1 nu mouse at 40 mg/kg, ip injected via vehicle consisting 40.5% propylene glycol, 2.7% tween-20, 31.5% PEG400, 15.3% ethanol and 10% water measured at 1 hr post injection to IC50 for human NCI-H460 cells. Format: ADME, organism-based. Conditions: in vivo; call rule not given here.
Data set [3] can be described thus: Time at which plasma concentration stays above NCI-H460 IC50 in Crl:NU(NCr)-Foxn1 nu mouse xenografted with human NCI-H460 cells at 40 mg/kg, ip injected via vehicle consisting 40% propylene glycol, 20% tween-20, 20% PEG400, and 20% ethanol by LC-MS analysis. Format: ADME, organism-based. Conditions: in vivo.
A short description of data set [4]: Ratio of plasma concentration in Crl:NU(NCr)-Foxn1 nu mouse at 75 to 100 mg/kg, ip injected via vehicle consisting 40.5% propylene glycol, 2.7% tween-20, 31.5% PEG400, 15.3% ethanol and 10% water measured at 6 hrs post injection to IC50 for human NCI-H460 cells. Format: ADME, organism-based. To be noted: in vivo.
Data set [5] has as its system M14. As to the kind of experiment: Antiproliferative activity against human M14 cells after 72 hrs by CellTiter 96 aqueous nonradioactive cell proliferation assay. Conditions: M14, 72 h. Type of data set: functional, cell-based. The gist of the method:
(§2)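 Antiproliferation in cultured tumour cells, at least 3 replicate wells per concentration per experiment. NCI-H460 came from ATCC. M14, NCI/ADR-RES, OVCAR-4, HCT-15, ACHN and SF-295 came from the National Cancer Institute. IC50 reported from single experiments where no SD is given.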

Data set [6] in a line: Time at which plasma concentration stays above NCI-H460 IC50 in Crl:NU(NCr)-Foxn1 nu mouse xenografted with human NCI-H460 cells at 40 mg/kg, ip injected via vehicle consisting 40.5% propylene glycol, 2.7% tween-20, 31.5% PEG400, 15.3% ethanol and 10% water by LC-MS analysis. Conditions: in vivo. Format: ADME, organism-based. A general note: In xenograft studies the graft and the host belong to different species.

Data set [7] can be described thus: Plasma concentration in Crl:NU(NCr)-Foxn1 nu mouse at 40 mg/kg, ip injected via vehicle consisting 40% propylene glycol, 20% tween-20, 20% PEG400, 20% ethanol […] by LC-MS analysis. To be noted: in vivo. Type of data set: ADME, organism-based. A digest of the protocol: as §1
Data set [8] in a line: Ratio of plasma concentration in Crl:NU(NCr)-Foxn1 nu mouse at 40 mg/kg, ip injected via vehicle consisting 40.5% propylene glycol, 2.7% tween-20, 31.5% PEG400, 15.3% ethanol and 10% water measured at 30 mins post injection to IC50 for human NCI-H460 cells. Format: ADME, organism-based. Conditions: in vivo, 0.5 h.
Data set [9] can be described thus: Plasma concentration in Crl:NU(NCr)-Foxn1 nu mouse at 40 mg/kg, ip injected via vehicle consisting 45% propylene glycol, <3 % tween-20, 20% PEG400, 20% ethanol by LC-MS analysis. Type of data set: ADME, organism-based. Conditions: in vivo. The gist of the method:
as §1

For data set [10], the system named is NCI-H460. Nature of the data set: Antiproliferative activity against human NCI-H460 cells after 72 hrs by CellTiter 96 aqueous nonradioactive cell proliferation assay. Type of data set: functional, cell-based. Conditions: NCI-H460, 72 h. A digest of the protocol: as §2
A short description of data set [11]: Drug uptake in tumor of human LOXIMVI cells xenografted in Crl:NU(NCr)-Foxn1 nu mouse at 40 mg/kg, ip measured at 3 hrs post injection by LC-MS analysis. Format: ADME, organism-based, Neoplasm. Conditions: in vivo. The gist of the method:
as §1

As usually defined, the pIC50 is the IC50 on a negative log10 scale, so that one unit is a factor of ten.

pIC50: −log10 of the molar value.

On to `C=CC[C@H]1C[C@]2([C@@H](C)Cc3ccc(OC)c(OC)c3)OCOC2=CC1=O`, for which the Drug uptake result in [1] is given as “Not Active”; in data set [7], “Active”; in data set [9] it was “Active”. The figures for the Ratio in data set [2], in data set [4] and in [8] were above 3, above 4 and above 6, respectively. Further, the Time in data set [3] turned out to be 1 h; in [6], 3 h. The pIC50 in data set [5] was 6.96.

Take `C=CC[C@H]1C[C@]2([C@@H](C)Cc3ccc(OC)cc3F)OCOC2=CC1=O`: the values for the pIC50 in data set [10] and in [5] were 7.03 and 7.85, respectively. Moreover, the Drug uptake entry in data set [11] is “Active”.

Values taken from ChEMBL document CHEMBL4325827, “Bifidenone: Structure-Activity Relationship and Advanced Preclinical Candidate” (J Med Chem, 2018).
